Source: PubChem BioAssay
SKN-1 block: suppressors of acrylamide-induced Pgst-4::GFP reporter in worms, primary screen, SKN-1 inhibitor project, whole organism, uHTS, GFP/RFP fluorescence ratio, strain VP596; C. elegans VP596 Pgst-4::GFP/RFP ratio, 24 h; inhibition, % at 21.8 µM; 360,000 tested, 0.49% active; AID 624304, 2012;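 active = interference check ratio from 0.5 to 1.5 plus GFP to RFP signal ratio inhibition reaching or exceeding a fixed threshold, cut at about 30% in these data, passing the limit was not always enough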
MT1-MMP act inh: blockers of MT1-MMP proenzyme processing, primary screen, HT1080 RFP-PRO-GFP cells, GFP/RFP fluorescence. Matrix metalloproteinase-14 (Homo sapiens), P50281. 360,000 tested, 0.061% active. GFP/RFP ratio change, % at 20 µM. GFP/RFP ratio fluorescence, overnight; percent of plate control window, DMSO zero;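 active = GFP/RFP ratio change of at least 30% with cell ATP level not reduced by more than half and red fluorescence within 50% of control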
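Material – HT1080 RFP-PRO-GFP cells · Control set – DMSO wells and RFP-L50D-GFP cells · Incubation – overnight cell settling, then overnight compound exposure, 37 °C, 5% CO2 · Compound dosing – single-point 20 µM compound, 1% DMSO · Read-out – GFP/RFP fluorescence ratio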
NR2E3 ag-1: inhibitors of NR2E3-RetCOR corepressor binding, primary screen, NR2E3 agonist project, biochemical, TR-FRET, GST-NR2E3, biotin-RetCOR | 1536-well | 320,000 tested, 0.12% active | AID 2300, 2010 | inhibition of corepressor binding, % at 4.78 µM;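 active = percent inhibition above the cutoff of mean plus 3 SD of all tested compounds, set per screening campaign, cut at about 20% in these data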;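 note: 0% = DMSO wells and 100% = biotin wells as full block of FRET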
Target sequence (Q9Y5X4 whole entry, looked up): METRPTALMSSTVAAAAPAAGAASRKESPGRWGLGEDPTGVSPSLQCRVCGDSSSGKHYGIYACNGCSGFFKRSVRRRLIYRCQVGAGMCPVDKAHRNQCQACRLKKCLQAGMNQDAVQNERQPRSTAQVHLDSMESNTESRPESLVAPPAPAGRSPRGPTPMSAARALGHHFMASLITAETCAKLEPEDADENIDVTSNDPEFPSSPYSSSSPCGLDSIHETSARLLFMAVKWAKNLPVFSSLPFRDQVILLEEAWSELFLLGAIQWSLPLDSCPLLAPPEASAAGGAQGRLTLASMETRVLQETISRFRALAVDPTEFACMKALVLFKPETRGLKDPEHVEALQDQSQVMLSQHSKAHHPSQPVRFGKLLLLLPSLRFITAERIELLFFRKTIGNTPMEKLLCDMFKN
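System: GST-NR2E3 and biotin-RetCOR proteins; probe or stimulus: 7 nM biotin-RetCOR; doses: compound at 4.8 µM, single dose; schedule: Compound–protein incubation for 5 h at 4 °C; detection: time-resolved FRET; read-out: percent inhibition; controls: biotin wells as high control, 0.6% DMSO wells as low control; format: 1536-well plates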
NR2E3 ag-2: NR2E3 agonists in two-hybrid cells, primary screen, cell-based, luminescence, CHO-S, Gal4-NCOR/VP16-NR2E3. Photoreceptor-specific nuclear receptor (Homo sapiens), Q9Y5X4. luciferase. inhibition of corepressor binding, % at 3.98 µM. 360,000 tested, 0.35% active. AID 602229, 2012;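 active = inhibition above the mean of all tested compounds plus 3 SD, cut at about 70% in these data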;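 note: 0% = DMSO with NR2E3 transfected cells and 100% = cells lacking NR2E3 construct; higher means lower luciferase signal from less NR2E3 corepressor binding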
Rev-erbA mod: modulators of Rev-erb alpha DNA binding, primary screen, biochemical, FITC-DNA, fluorescence polarization, uHTS | activity, % at 10 µM | AID 1259318, 2017 | 370,000 tested, 0.79% active | Nuclear receptor subfamily 1 group D member 1 (Homo sapiens), P20393 | Rev-erbα–FITC-DNA binding, 90 min;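 active = activity above about 14%, limit read from the data; passing the limit was not always enough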;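 note: 0% = DMSO wells with 35 nM protein and 100% = DMSO wells with 750 nM protein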
PG9 Ab binder: binders of HIV-1 gp120 antibody PG9, primary screen, biochemical, TR-FRET; inhibition, % at 6.7 µM; AID 624416, 2012; 360,000 tested, 0.43% active; TR-FRET gp120-PG9 antibody binding; HIV-1 gp120 / PG9 antibody interaction; in the data active = inhibition above about 8.5%
MT1-MMP act val: MT1-MMP activation inhibitors, hit retest, confirmation, single concentration, fluorescence, HT1080 RFP-PRO-GFP cells. 200 tested, 10% active. shares compounds with MT1-MMP act inh. GFP and RFP fluorescence ratio, overnight. inhibition, % at 20 µM;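 active = inhibition of at least 50% in the primary cell screen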
Numbers without * were called inactive; · = not tested or not shown. Rows were chosen to be rich in hits. Some 1.9% of all compounds tested hit in one or more screens of this group.

SMILES	SKN-1 block	MT1-MMP act inh	NR2E3 ag-1	NR2E3 ag-2	Rev-erbA mod	PG9 Ab binder	MT1-MMP act val
COP(=O)(O)C[C@@H]1CCc2cc(C)cc([C@H](CC(C)C)NC(=O)OCc3ccccc3)c2O1	·	·	·	·	1.1	·	·
COc1cc(/C=C2\SC(=O)N(c3ccccc3Cl)C2=O)cc([N+](=O)[O-])c1O	1.9	30.8*	·	-14.4	17.9	-0.9	26.9
Cc1cccc(-n2ncc3c2CCCC3NC(=O)CN2CCOC2=O)c1C (stereo unspecified)	20.5	3.1	-2.6	-3.2	0.3	-0.2	·
O=C(NNc1c2ccccc2nc2ccccc12)c1ccccc1O	9.4	31.5*	-3.1	-24.9	6.9	-6.4	39.5
Nc1ccc(N2CCCCC2)cc1N1CCCCC1	-19.4	47.0*	-3.3	2.2	-1.9	-12.6	-0.4
COc1ccc(C(CNC(=O)c2c(C)nn(Cc3ccc(C)cc3)c2Cl)N2CCOCC2)cc1 (stereo unspecified)	-1.1	32.0*	5.1	25.1	9.4	-1.9	7.8
Cc1ccc(S(=O)(=O)c2nnn3c2nc(N2CCC(C(N)=O)CC2)c2ccccc23)cc1C	6.3	-5.0	5.8	-18.0	-3.0	-1.7	·
CN1/C(=C\C(=S)NC(=O)c2ccc([N+](=O)[O-])cc2)C(C)(C)c2ccccc21	22.2	42.2*	-0.4	19.9	20.2	-1.3	10.7
CC1=NN(c2ccccc2)C(=O)/C1=C/C=C/c1ccc(N(C)C)cc1	19.2	54.8*	·	17.5	-14.5	-4.0	46.4
Cc1cccc(CSc2nc3[nH]ncc3c(=O)[nH]2)c1	16.2	34.7*	-3.3	-30.6	-1.7	-1.1	10.5
O=Nc1c(-c2c(O)[nH]c3cc(Br)ccc23)[nH]c2ccccc12	22.5	77.1*	-25.4	8.4	-12.8	-1.7	70.3*
CCN1/C(=C\C=C2\C(=O)N(c3ccccc3)C(=S)N2C)Sc2ccccc21	64.4	38.7*	·	-9.2	-12.4	-2.1	28.9
Cc1cc(=O)n2[nH]c(-c3ccc(C(C)(C)C)cc3)cc2n1	-4.4	34.4*	-2.0	-20.2	-2.1	1.4	24.2
COc1ccc(-c2oc3ccc(-c4ccc(OC)nc4)cc3c2C#CC2(O)CCCCC2)cc1	15.3	32.0*	0.4	-6.3	3.2	-1.7	10.0
NC(=O)c1cn(-c2ccccc2)nc1-c1cc2ccccc2oc1=O	6.0	1.9	-0.6	15.7	-1.6	0.0	·
CC(=O)c1sc(NC(=O)COc2c(C)cc(Cl)cc2C)nc1C	·	·	2.8	·	·	·	·
O=C1c2cccc(NCCCNCCO)c2C(=O)c2cccc(NCCCNCCO)c21	78.2	68.0*	·	-25.7	-1.6	-49.3	54.7*
O=C(CN1CCCC1)N1CCCc2c1c(=O)oc1ccc(OCc3ccccc3)cc21	21.0	50.6*	-0.7	-7.3	-0.4	-1.0	7.7
COc1cc(C(=O)Nc2ccc(O)cc2C(=O)O)ccc1OC(C)=O	7.9	36.9*	2.4	-5.2	-3.6	0.2	2.2
Fc1ccc(Cn2nnc(-c3ccc(Cl)cc3)n2)cc1	16.8	6.1	-0.7	-28.8	14.7	4.6	·
COc1ccc(OCC(=O)NNc2c3ccccc3nc3ccccc23)cc1	-20.7	35.5*	-4.1	-10.2	-0.3	-8.8	32.0
Cc1ccccc1-n1c(-c2ccco2)n[nH]c1=S	8.8	4.7	-0.4	-13.9	-1.6	1.3	·
CCCCOc1cccc(-c2cc(C(=O)NNC(=S)NCC)c3ccccc3n2)c1	11.8	38.7*	0.1	-26.4	-1.3	0.5	6.0
CCCCCCCCN1C(=O)[C@@H](CC(=O)NCc2cccc3ccccc23)C[C@@]2(C(=O)OC)C1=C[C@H](C1CCCC1)O[C@@H]2C	·	·	·	·	-0.1	1.0	·
Cc1ccccc1N=C/C=C1\N(C)c2ccccc2C1(C)C	16.4	55.8*	2.4	-5.4	0.1	1.0	7.6
SMILES	SKN-1 block	MT1-MMP act inh	NR2E3 ag-1	NR2E3 ag-2	Rev-erbA mod	PG9 Ab binder	MT1-MMP act val
COc1ccc(C2OCCNC3C2C(=O)N(Cc2ccc(OC)cc2OC)C3Cc2ccccc2)cc1 (stereo unspecified)	·	·	·	·	-6.4	·	·
O=C(COc1ccc(Br)cc1)NCc1cn2ccccc2n1	4.5	3.7	0.7	10.5	1.3	-0.8	·
COc1ccc(C(=O)CSc2nnc(-c3cccc(Cl)c3)n2Cc2ccco2)cc1	·	·	·	·	-2.1	·	·
COC(=O)[C@@]12CCCCC=C1N(CCc1ccc(Cl)cc1)C(=O)[C@H]2CC(=O)NCc1ccc(C)o1	·	·	·	·	-1.3	·	·
Cc1cc(N2CCN(C(=O)OC(C)(C)C)C[C@@H]2C)ccc1N1C[C@@H](C)O[C@@H](C)C1	·	·	·	·	4.1	-1.9	·
C[C@H]1COc2cc(Br)ccc2S(=O)(=O)N1Cc1cn(Cc2ccc(F)cc2)nn1	·	·	·	·	-8.6	·	·
CC(C)(C)c1ccc(-c2nnc(SCc3cccc4ccccc34)n2Cc2ccco2)cc1	·	·	·	·	-0.1	·	·
Cc1nc(N2CCN(c3ccccn3)CC2)c2c(C)c(C(=O)Nc3ccc(Cl)cc3)sc2n1	2.0	-2.6	3.9	-15.4	11.4	-0.4	·
COc1cc(/C=N/c2oc(C)c(C)c2C#N)cc(Br)c1O	12.6	32.5*	7.7	-15.7	-2.9	-0.9	7.7
CCc1nc(SCC(=O)NC2CC2)c2c(C)c(C)sc2n1	7.8	1.2	4.0	-24.3	6.5	-1.4	·
CN(C)S(=O)(=O)c1cccc(C(=O)N/N=C\c2ccc(-c3ccccn3)cc2)c1	·	·	·	·	-1.0	·	·
CC(=O)N1CCN(CCN2C(C)=CC(=C(C#N)C#N)C=C2C)CC1	-8.6	1.1	2.9	18.4	5.1	-0.7	·
CCOC(=O)C1=C[C@@H](C(C)(C)C)N(S(=O)(=O)c2ccc([N+](=O)[O-])cc2)[C@H]1c1cccc(Cl)c1	·	·	·	·	6.2	0.4	·
O=C1c2cccc(Cl)c2C(=O)c2c1cccc2N1CCCC1	50.2	46.1*	-1.5	-23.0	-0.1	-2.4	16.2
Cc1cc2ccccc2n1CCNC(=O)C(C)Oc1ccccc1 (stereo unspecified)	36.1	37.9*	3.6	-72.3	1.9	-1.5	4.7
